# pIC50: −log10 of the molar value. Calls of active or inactive are those of the source. No cut-off for these calls is given here.
# Experiments:
# [1] = system: U-251; assay: Inhibition of desferrioxamine-induced VEGF mRNA expression in human U251 cells at 1 uM by quantitative RT-PCR analysis; type: functional
# In short: (§1)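 In U251 cells, induced VEGF mRNA was quantified by real-time RT-PCR after polyamide at 1, 0.2 and 0.02 μM, with DMSO ≤0.1%. Values were normalized to untreated induced cells; uninduced and DMSO-vehicle controls were run alongside.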
# [2] = system: U-251; assay: Inhibition of desferrioxamine-induced VEGF mRNA expression in human U251 cells at 0.02 to 0.2 uM by quantitative RT-PCR analysis; type: functional, cell-based; in short: as §1
# [3] = system: LNCaP; assay: Inhibition of desferrioxamine-induced VEGF mRNA expression in human LNCAP cells at 10 uM by quantitative RT-PCR analysis; type: functional
# In short: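 DFO-induced VEGF mRNA was measured in LNCaP cells by quantitative real-time RT-PCR, following the LNCaP PSA protocol but with non-charcoal-stripped FBS. Polyamide doses were 10, 2 and 0.2 μM, with DMSO ≤0.1%. Levels were normalized to untreated induced cells; untreated uninduced and DMSO controls were included.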
# [4] = system: Nucleic Acid; assay: Binding affinity to 5'-GTGCATACGTGGGC-3' sequence of DNA assessed as change in melting temperature by spectrophotometry; type: nucleic-acid assay
# [5] = system: LNCaP; assay: Inhibition of dihydrotestosterone-induced prostate specific antigen expression in human LNCAP cells at 5 uM by quantitative RT-PCR analysis; type: functional
# In short: (§2)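 LNCaP cells were induced with 1 nM DHT and PSA mRNA measured by quantitative real-time RT-PCR. Oxime-linked polyamides were given at 5, 1 and 0.1 μM, and unconjugated controls at 5 μM, with DMSO ≤0.1%. Expression was normalized to untreated DHT-induced cells; uninduced and DMSO controls were included.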
# [6] = system: LNCaP; assay: Inhibition of dihydrotestosterone-induced prostate specific antigen expression in human LNCAP cells at 1 uM by quantitative RT-PCR analysis; type: functional, cell-based; in short: as §2
# [7] = system: LNCaP; assay: Inhibition of dihydrotestosterone-induced prostate specific antigen expression in human LNCAP cells by quantitative RT-PCR analysis; type: functional, cell-based
# In short: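 For gene-regulation IC50, DHT (1 nM)-induced LNCaP cells were dosed across 30–0.1 μM or 10–0.03 μM. PSA mRNA was quantified by real-time RT-PCR and normalized to induced untreated cells. Isotherms from three independent experiments were fitted with a modified Hill equation.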
# [8] = system: LNCaP; assay: Cytotoxicity against human LNCAP cells at 5 uM after 48 hrs by WST1 assay; type: functional, cell-based
# [9] = system: LNCaP; assay: Cytotoxicity against human LNCAP cells after 48 hrs by WST1 assay; type: functional, cell-based
# In short: (§3)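 LNCaP cells were seeded at 10-15 × 10^2 per well and allowed to settle 48 h before polyamide was added as 2× media solutions (DMSO <0.1%). After 48 h exposure, media was replaced and cells recovered 24 h. WST-1 was added for 30 min and A450 read. Wells were corrected for media-only background and normalized to untreated controls.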
# [10] = system: LNCaP; assay: Selectivity ratio of IC50 for human LNCAP cells to IC50 for inhibition of dihydrotestosterone-induced prostate specific antigen expression in human LNCAP cells; type: functional
# In short: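 Ratio of WST-1 growth-inhibition IC50 (48 h exposure, 24 h recovery, LNCaP) to PSA gene-regulation IC50. The gene-regulation IC50 came from Hill-fitted RT-PCR isotherms in 1 nM DHT-induced LNCaP cells, three independent experiments.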
# [11] = system: Nucleic Acid; assay: Binding affinity to 5'-TTGCAGAACAGCAA-3' sequence of DNA assessed as change in melting temperature by spectrophotometry; type: nucleic-acid assay
# [12] = system: LNCaP; assay: Cytotoxicity against human LNCAP cells at 0.02 to 50 uM after 48 hrs by WST1 assay; type: functional, cell-based; in short: as §3
# [13] = system: U-251; assay: Cytotoxicity against human U251 cells at 0.002 to 10 uM after 48 hrs by WST1 assay; type: functional, cell-based
# In short: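 U251 cells were plated at 10-15 × 10^2 per well. After 24 h, polyamide was added in 2× media, with a 10–0.002 μM range for the core-less oxime controls. Cells were treated 48 h, then given fresh media for 24 h recovery. WST-1 was read at 450 nm after 30 min, with background correction and normalization to untreated wells.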
# [14] = system: U-251; assay: Cytotoxicity against human U251 cells after 48 hrs by WST1 assay; conditions: U-251, 48 h
# [15] = system: LNCaP; assay: Inhibition of dihydrotestosterone-induced prostate specific antigen expression in human LNCAP cells at 0.1 to 5 uM by quantitative RT-PCR analysis; type: functional, cell-based; in short: as §2
# [16] = system: LNCaP; assay: Cytotoxicity against human LNCAP cells assessed as cell viability at 0.01 to 30 uM after 48 hrs by WST1 assay; type: functional; in short: as §3
# [17] = system: Nucleic Acid; assay: Binding affinity to 14mer DNA assessed as change in melting temperature by spectrophotometry; type: nucleic-acid assay
# In short: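 Thermal melting of 14-mer oligonucleotide duplexes (HRE or ARE sequence) with and without polyamide, read by UV spectrophotometry in 1 cm quartz cuvettes with a thermostatted holder. Buffer was 10 mM sodium cacodylate, 10 mM KCl, 10 mM MgCl2, 5 mM CaCl2, pH 7.0. ΔTm is taken relative to the free duplex.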
# [18] = system: U-251; assay: Selectivity ratio of inhibition of desferrioxamine-induced VEGF mRNA expression in human LNCAP cells to inhibition of desferrioxamine-induced VEGF mRNA expression in human U251 cells; type: functional
# [19] = system: LNCaP; assay: Inhibition of expression in human LNCAP cells at 5 uM by quantitative RT-PCR analysis
# [20] = system: LNCaP; assay: Inhibition of desferrioxamine-induced VEGF mRNA expression in human LNCAP cells at 1 to 2 uM by quantitative RT-PCR analysis; type: functional, cell-based
# [21] = system: LNCaP; assay: Cytotoxicity against human LNCAP cells at 0.01 to 30 uM after 48 hrs by WST1 assay; type: functional, cell-based; in short: as §3
compound,measurement,setting,value
Cn1cc(NC(=O)c2cc(NC(=O)c3nc(NC(=O)c4cc(NC(=O)[C@H](N)CCNC(=O)c5nc(NC(=O)c6cc(NC(=O)c7cc(NC(=O)c8sccc8Cl)cn7C)cn6C)cn5C)cn4C)cn3C)cn2C)cc1C(=O)NCCCO/N=C\c1cccc(F)c1,inhibition at 1 µM,[1],60%
same,inhibition,[2],Active
same,inhibition at 10 µM,[3],80%
same,ΔTm,[4],9.4 °C
Cn1cc(NC(=O)c2cc(NC(=O)c3cc(NC(=O)c4nc(NC(=O)[C@H](N)CCNC(=O)c5cc(NC(=O)c6cc(NC(=O)c7cc(NC(=O)c8nccn8C)cn7C)cn6C)cn5C)cn4C)cn3C)cn2C)cc1C(=O)NCCCO/N=C\c1cccc(C(=O)O)c1,inhibition,[5],Active
same,inhibition,[6],Active
same,pIC50,[7],6.52
same,Activity,[8],Active
same,pIC50,[9],5.77
same,Ratio IC50,[10],6.1
same,ΔTm,[11],11.5 °C
CC(=O)NCCCO/N=C\c1cccc(C(=O)O)c1,pIC50,[9],< 4.30
same,Activity,[12],inactive
same,Activity,[13],inactive
same,pIC50,[14],< 5.00
NCCCO/N=C\c1cccc(C(=O)O)c1,pIC50,[9],< 4.30
same,Activity,[12],inactive
same,Activity,[13],inactive
same,pIC50,[14],< 5.00
Cn1cc(NC(=O)c2cc(NC(=O)c3nc(NC(=O)c4cc(NC(=O)[C@H](N)CCNC(=O)c5nc(NC(=O)c6cc(NC(=O)c7cc(NC(=O)c8sccc8Cl)cn7C)cn6C)cn5C)cn4C)cn3C)cn2C)cc1C(=O)NCCCO/N=C\c1ccc(F)cc1,inhibition at 1 µM,[1],60%
same,inhibition,[2],Active
same,inhibition at 10 µM,[3],80%
same,ΔTm,[4],10.5 °C
Cn1cc(NC(=O)c2cc(NC(=O)c3cc(NC(=O)c4nc(NC(=O)[C@H](N)CCNC(=O)c5cc(NC(=O)c6cc(NC(=O)c7cc(NC(=O)c8nccn8C)cn7C)cn6C)cn5C)cn4C)cn3C)cn2C)cc1C(=O)NCCCO/N=C\c1cccc(F)c1,inhibition,[5],Active
same,Activity,[8],Active
same,pIC50,[9],6.22
same,ΔTm,[11],12.5 °C
NCCCO/N=C\c1ccc(F)cc1,pIC50,[9],< 4.30
same,Activity,[12],inactive
same,Activity,[13],inactive
same,pIC50,[14],< 5.00
Cn1cc(NC(=O)c2cc(NC(=O)c3nc(NC(=O)c4cc(NC(=O)[C@H](N)CCNC(=O)c5nc(NC(=O)c6cc(NC(=O)c7cc(NC(=O)c8nccn8C)cn7C)cn6C)cn5C)cn4C)cn3C)cn2C)cc1C(=O)NCCCO/N=C\c1ccc(F)cc1,inhibition,[15],Active
same,Activity,[16],<50%
same,pIC50,[9],≤ 4.52
same,ΔTm,[17],3.4 °C
Cn1cc(NC(=O)c2cc(NC(=O)c3nc(NC(=O)c4cc(NC(=O)[C@H](N)CCNC(=O)c5nc(NC(=O)c6cc(NC(=O)c7cc(NC(=O)c8sccc8Cl)cn7C)cn6C)cn5C)cn4C)cn3C)cn2C)cc1C(=O)NCCCO/N=C\c1cccc(C(=O)O)c1,inhibition at 1 µM,[1],60%
same,inhibition,[2],Active
same,inhibition at 10 µM,[3],80%
same,ΔTm,[4],11.4 °C
CN(CCCNC(=O)c1cccc(C(=O)O)c1)CCCNC(=O)c1cc(NC(=O)c2cc(NC(=O)c3cc(NC(=O)c4nc(NC(=O)[C@H](N)CCNC(=O)c5cc(NC(=O)c6cc(NC(=O)c7cc(NC(=O)c8nccn8C)cn7C)cn6C)cn5C)cn4C)cn3C)cn2C)cn1C,pIC50,[7],5.22
same,Ratio,[18],10
same,Activity,[16],<50%
same,pIC50,[9],< 4.52
same,Ratio IC50,[10],>=5
same,ΔTm,[11],14.2 °C
same,inhibition,[19],Active
Cn1cc(NC(=O)c2cc(NC(=O)c3cc(NC(=O)c4nc(NC(=O)[C@H](N)CCNC(=O)c5nc(NC(=O)c6cc(NC(=O)c7nc(NC(=O)c8nccn8C)cn7C)cn6C)cn5C)cn4C)cn3C)cn2C)cc1C(=O)NCCCO/N=C\c1cccc(C(=O)O)c1,inhibition,[2],Active
same,inhibition,[20],Active
same,ΔTm,[17],0.8 °C
Cn1cc(NC(=O)c2cc(NC(=O)c3cc(NC(=O)c4nc(NC(=O)[C@H](N)CCNC(=O)c5cc(NC(=O)c6cc(NC(=O)c7cc(NC(=O)c8nccn8C)cn7C)cn6C)cn5C)cn4C)cn3C)cn2C)cc1C(=O)NCCCO/N=C\c1ccc(F)cc1,inhibition,[5],Active
same,inhibition,[6],Active
same,pIC50,[7],6.22
same,Activity,[8],Active
same,pIC50,[9],6.40
same,Ratio IC50,[10],0.7
same,ΔTm,[17],13.1 °C
Cn1cc(NC(=O)c2cc(NC(=O)c3cc(NC(=O)c4nc(NC(=O)[C@H](N)CCNC(=O)c5nc(NC(=O)c6cc(NC(=O)c7nc(NC(=O)c8nccn8C)cn7C)cn6C)cn5C)cn4C)cn3C)cn2C)cc1C(=O)NCCCO/N=C\c1cccc(F)c1,inhibition,[2],Active
same,inhibition,[20],Active
same,ΔTm,[17],0.9 °C
Cn1cc(NC(=O)c2cc(NC(=O)c3cc(NC(=O)c4nc(NC(=O)[C@H](N)CCNC(=O)c5nc(NC(=O)c6cc(NC(=O)c7nc(NC(=O)c8nccn8C)cn7C)cn6C)cn5C)cn4C)cn3C)cn2C)cc1C(=O)NCCCO/N=C\c1ccc(F)cc1,inhibition,[2],Active
same,inhibition,[20],Active
same,ΔTm,[17],0.8 °C
Cn1cc(NC(=O)c2cc(NC(=O)c3nc(NC(=O)c4cc(NC(=O)[C@H](N)CCNC(=O)c5nc(NC(=O)c6cc(NC(=O)c7cc(NC(=O)c8nccn8C)cn7C)cn6C)cn5C)cn4C)cn3C)cn2C)cc1C(=O)NCCCO/N=C\c1cccc(C(=O)O)c1,inhibition,[15],Active
same,Activity,[16],<50%
same,Activity,[21],inactive
same,ΔTm,[17],2.6 °C
Cn1cc(NC(=O)c2cc(NC(=O)c3nc(NC(=O)c4cc(NC(=O)[C@H](N)CCNC(=O)c5nc(NC(=O)c6cc(NC(=O)c7cc(NC(=O)c8nccn8C)cn7C)cn6C)cn5C)cn4C)cn3C)cn2C)cc1C(=O)NCCCO/N=C\c1cccc(F)c1,inhibition,[15],Active
same,Activity,[16],<50%
same,pIC50,[9],≤ 4.52
same,ΔTm,[17],4 °C
CC(=O)NCCCO/N=C\c1ccc(F)cc1,pIC50,[9],< 4.30
same,Activity,[12],inactive
same,Activity,[13],inactive
same,pIC50,[14],< 5.00

# Reference: ChEMBL document CHEMBL1155270, “Modifications at the C-terminus to improve pyrrole-imidazole polyamide activity in cell culture” (J Med Chem, 2009)
